From article PMC2831214 (Nature chemical biology, 2010)
Entries after “also recorded” stand apart in the source; their conditions may differ. Numbered stars: 1 amine (or outer) side, 2 acyl side, 3 side chain; on linkers, the order of the positions; unused ones are H or OH. Bridge positions count the residues as written; N and C are the ends. Square brackets hold non-standard residues; d marks the D form. Peptide text beside a SMILES is read from it. I, II: the chains in the order shown. Actinocin(9to1) = Cc1c2oc3c(C)ccc(C(=O)[*:1])c3nc-2c(C(=O)[*:2])c(N)c1=O; NMeV = CN[C@H](C(=O)O)C(C)C; Sar = CNCC(=O)O

How the values were obtained:
[1] = test system: protein synthesis in HeLa cells; assay: De novo protein synthesis by [35S]cysteine/methionine metabolic labeling; type: cell-based; conditions: for Effect on protein synthesis (translation): metabolic labeling 2 h
Outline: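 HeLa cells were given varying concentrations of test compound with [35S]cysteine/methionine for 2 h. TCA-precipitated proteins were collected on PVDF membrane and scintillation counted. Cycloheximide served as translation-inhibitor control and actinomycin D as transcription-inhibitor control. Runs were in triplicate, with s.d. shown.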

[2] = test system: RNA synthesis in HeLa cells; assay: RNA synthesis; type: cell-based; conditions: [3H]uridine 2 h
Outline: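 HeLa cells exposed to a range of test compound concentrations with [3H]uridine for 2 h. TCA-precipitated material on PVDF membrane quantified by scintillation counting. Actinomycin D and cycloheximide served as controls.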

HEK 293T cells = assay: Polysome profiles in cells; type: cell-based; conditions: 30 min
[3] = biological target: eEF1A-mediated binding of aminoacyl-tRNA to ribosomes (Oryctolagus cuniculus, UniProt G1SNY0+G1T040); assay: eEF1A-dependent aminoacyl-tRNA binding; type: biochemical, rabbit; conditions: 200 µM compound
Outline: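 89 pmol ribosomes in 20 mM HEPES pH 7.4, 100 mM KCl, 10 mM MgCl2, 1 mM DTT were mixed with 200 ng poly(U), 2.2 µg eEF1A, 150 µM GDPNP and 200 µM compound before 10 pmol [14C]Phe-tRNAPhe was added. After 10 min at 37 °C, samples were diluted, filtered through nitrocellulose, rinsed and scintillation counted (1 pmol = 1100 dpm).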

[4] = biological target: ribosome on rabbit β-globin mRNA (Oryctolagus cuniculus, UniProt G1SNY0+G1T040); assay: Toeprinting on rabbit β-globin mRNA in rabbit reticulocyte lysate; type: biochemical; conditions: CHX 10 mM; LTM at 1/10,000th of the CHX concentration
[5] = biological target: binding of deacylated tRNA to the E-site of ribosomes (Oryctolagus cuniculus, UniProt G1SNY0+G1T040); assay: Deacylated tRNA binding to ribosomes; parameters: species or system rabbit
Outline: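 Deacylated tRNA was 3′-end labelled with [32P] and diluted to 80,000 cpm/pmol. Inhibitor was at graded concentrations; 4 µM unlabelled deacylated tRNA was the control. Samples were diluted with 1 ml buffer, filtered through nitrocellulose, washed 5× and scintillation counted.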

[6] = test system: rabbit reticulocyte lysate with rabbit β-globin RNA; assay: Polysome profiles in vitro; type: biochemical; conditions: cell free system, 15 min
[7] = biological target: eEF2-mediated translocation (Oryctolagus cuniculus, UniProt G1SNY0+G1T040); assay: eEF2-dependent translocation; type: biochemical, rabbit; conditions: 200 µM compound
[8] = biological target: pre-assembled initiation complexes (Saccharomyces cerevisiae, UniProt P02406+P0CX27); assay: Reconstituted translation elongation, tripeptide; type: biochemical; conditions: 200 µM
[9] = test system: HeLa, MDA-MB231 and Jurkat T cells; assay: Cell proliferation screen by [3H]-thymidine incorporation; type: cell-based; conditions: 2.5 µM, 24 h
Outline: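 Each of the three cell lines was exposed to test compound at 2.5 µM for 24 h. [3H]-thymidine was then applied to monitor cellular DNA synthesis as the proliferation read-out.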

[10] = test system: cap-dependent and EMCV, HCV, CrPV IRES-mediated translation; assay: IRES dual luciferase reporter assay in rabbit reticulocyte lysate; type: biochemical; conditions: HCV and CrPV IRES reporters
MCF10A = assay: Proliferation of non-tumorigenic breast cell line by [3H]thymidine incorporation; type: cell-based; conditions: 24 h
[11] = biological target: peptide bond formation on ribosomes (Oryctolagus cuniculus, UniProt G1SNY0+G1T040); assay: Peptidyl transfer; type: biochemical, rabbit; conditions: LTM even at millimolar concentrations
[12] = biological target: ribosomes, eEF1A and eEF2 (Oryctolagus cuniculus, UniProt G1SNY0+G1T040); assay: Polyphenylalanine synthesis on a poly; type: biochemical, rabbit; conditions: 200 µM
breast cancer cell lines = assay: Proliferation of breast cancer cell lines by [3H]thymidine incorporation; type: cell-based; conditions: array of breast cancer cell lines, 24 h
P388 lymphoma = conditions: cited from earlier work
Candida = conditions: cited from earlier work
MDA MB 231 tumors = assay: Mouse xenograft model; type: in vivo, female nude mice; conditions: 0.6 mg/kg every day for one month, intraperitoneal
Outline: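 Two million MDA MB 231 cells were injected subcutaneously into female nude mice. Once tumours were palpable, mice received 0.6 mg/kg test compound or solvent alone daily for one month.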

translation = conditions: cited from earlier work
translation in vitro = assay: In vitro translation; type: biochemical

pre-assembled initiation complexes, sequence (P02406 2-149 limits assumed): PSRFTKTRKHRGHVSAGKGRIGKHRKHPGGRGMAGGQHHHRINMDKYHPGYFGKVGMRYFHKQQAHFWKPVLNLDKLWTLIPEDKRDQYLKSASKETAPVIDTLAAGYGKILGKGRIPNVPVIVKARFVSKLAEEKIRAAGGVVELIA
pre-assembled initiation complexes, sequence (P0CX27 2-106 limits assumed): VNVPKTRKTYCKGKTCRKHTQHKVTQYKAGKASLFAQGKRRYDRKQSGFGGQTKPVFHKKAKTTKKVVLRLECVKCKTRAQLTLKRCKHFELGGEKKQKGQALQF

## Cc1c2oc3c(C)ccc(C(=O)N[C@@H]4C(=O)N[C@H](C(C)C)C(=O)N5CCC[C@H]5C(=O)N(C)CC(=O)N(C)[C@@H](C(C)C)C(=O)O[C@@H]4C)c3nc-2c(C(=O)N[C@@H]2C(=O)N[C@H](C(C)C)C(=O)N3CCC[C@H]3C(=O)N(C)CC(=O)N(C)[C@@H](C(C)C)C(=O)O[C@@H]2C)c(N)c1=O [Actinomycin D, reference compound] (I: T[dV]P[Sar][NMeV] / II: T[dV]P[Sar][NMeV]; ester I:1-I:C, II:1-II:C; linker I:N-II:N via Actinocin(9to1))
[1]
  Effect on protein synthesis (translation): concomitantly blocked transcription and translation
[2]
  Effect on transcription: concomitantly blocked transcription and translation

## C[C@@H]1C[C@@H]([C@H](O)CC2CC(=O)NC(=O)C2)C(=O)[C@@H](C)C1 [CHX, cycloheximide, reference compound]
HEK 293T cells
  Effect on polysome profile in cells: little difference between CHX and solvent control
[1]
  Effect on protein synthesis (translation): strongly inhibited translation
[3]
  Effect on eEF1A-mediated binding of aminoacyl-tRNA: not inhibited
[2]
  Effect on transcription: only affected transcription at very high doses
[4]
  Toeprint titration, ribosome arrest: about half the ribosomal population to stop at the very first codon
[5]
  Concentration causing a detectable decrease in the amount of bound tRNA: 10 mM
[6]
  Effect on polysome profile in vitro: causing accumulation of 80S ribosomes
[7]
  Effect on eEF2-mediated translocation (phenylalanyl puromycin formation): inhibited phenylalanyl puromycin formation
[8]
  Effect on tripeptide formation: similar, albeit less pronounced effect

## CO[C@@H](/C=C/CC/C=C/C(=O)O)[C@@H](O)[C@H](C)[C@@H](O)/C(C)=C/[C@H](C)C(=O)CCCC1CC(=O)NC(=O)C1 [Dorrigocin B]
[1]
  Effect on protein synthesis (translation): no inhibitory effect; also recorded: abolished any inhibitory activity
[9]
  Inhibition of cell proliferation ([3H]-thymidine incorporation): neither compound affected cell proliferation

## CO[C@H]1/C=C/CC/C=C/C(=O)O[C@@H](/C(C)=C/[C@H](C)C(=O)CCCC2CC(=O)NC(=O)C2)[C@@H](C)[C@@H]1O [Isomigrastatin, isomigrastatin]
[1]
  Effect on protein synthesis (translation): exclusively inhibited protein synthesis
[2]
  Effect on transcription: without a significant impact on transcription
[9]
  Inhibition of cell proliferation ([3H]-thymidine incorporation): highly active

## C/C(=C\[C@H](C)C(=O)C[C@H](O)CC1CC(=O)NC(=O)C1)[C@@H]1OC(=O)/C=C/CC/C=C/C=C\[C@@H]1C [LTM, lactimidomycin]
HEK 293T cells
  Effect on polysome profile in cells: large increase in 80S ribosomes accompanied by depletion of polysomes
[1]
  Potency as inhibitor of translation relative to CHX: about 10 fold
  Effect on protein synthesis (translation): exclusively inhibited protein synthesis
[3]
  Effect on eEF1A-mediated binding of aminoacyl-tRNA: not inhibited
[2]
  Effect on transcription: without a significant impact on transcription
[10]
  Effect on cap-dependent and IRES-mediated translation: inhibited translation from all three constructs to a similar degree
MCF10A
  Inhibition of growth of non-tumorigenic cells: higher doses were necessary
[11]
  Effect on peptide bond formation (methionyl-puromycin): did not affect peptide bond formation
[12]
  Effect on polyphenylalanine synthesis: inhibited polyphenylalanine synthesis
Breast cancer cell lines
  IC50 concentrations, cell growth: low nanomolar range
[4]
  Toeprint titration, ribosome arrest: arrested the ribosome on the start codon
P388 lymphoma
  Survival of mice with P388 lymphoma: extended the survival
[9]
  Inhibition of cell proliferation ([3H]-thymidine incorporation): most potent inhibitor of cell proliferation; also recorded: highly active
Candida
  Sensitivity of Candida: resistant
[6]
  Effect on polysome profile in vitro: causing accumulation of 80S ribosomes
MDA MB 231 tumors
  Effect on tumor growth in vivo: appreciable effect on tumor growth
[7]
  Effect on eEF2-mediated translocation (phenylalanyl puromycin formation): inhibited phenylalanyl puromycin formation
[8]
  Effect on tripeptide formation: greatly slowed down tripeptide formation

## CO[C@H]1/C=C/CC/C=C/C(=O)O[C@H]([C@H](C)C(=O)CCCC2CC(=O)NC(=O)C2)/C(C)=C\[C@@H](C)[C@@H]1O [Migrastatin, migrastatin]
[1]
  Effect on protein synthesis (translation): no inhibitory effect
[9]
  Inhibition of cell proliferation ([3H]-thymidine incorporation): neither compound affected cell proliferation

## CC(/C=C/C(C)=C/[C@@H]1Cc2nc(cs2)[C@@H](C)C[C@@H](N)CC(=O)O[C@@H](C)C/C(C)=C/C=C\C(=O)O1)=C\CN(C)C [PatA, Pateamine A, reference compound]
[10]
  Effect on cap-dependent and IRES-mediated translation: allowed translation off the HCV IRES

## CSC[S@+]([O-])C[C@H](CO)NC(=O)/C=C/c1c(C)[nH]c(=O)[nH]c1=O [Sparsomycin, reference compound]
[11]
  Effect on peptide bond formation (methionyl-puromycin): prevented methyionyl-puromycin synthesis

## C=C/C(C)=C/[C@H](C)C(=O)C[C@H](O)CC1CC(=O)NC(=O)C1 [Streptimidone]
translation
  Inhibition of translation: inhibits translation

## C/C(=C\[C@H](C)C(=O)C[C@H](O)CC1CC(=O)NC(=O)C1)[C@@H]1OC(=O)CCCC/C=C/C=C\[C@@H]1C [compound 7, 2H Lactimidomycin]
[9]
  Inhibition of cell proliferation ([3H]-thymidine incorporation): highly active

## CO[C@H]1/C=C/CC/C=C/C(=O)O[C@@H](/C(C)=C/[C@H](C)C(=O)/C=C/CC2CC(=O)NC(=O)C2)[C@@H](C)[C@@H]1O [compound 8, Didehydro Isomigrastatin]
[9]
  Inhibition of cell proliferation ([3H]-thymidine incorporation): highly active

## CCOC(=O)CO[C@@H](CC(=O)[C@@H](C)/C=C(\C)[C@@H]1OC(=O)/C=C/CC/C=C/C=C\[C@@H]1C)CC1CC(=O)NC(=O)C1 [compound 36, Ethylacetyl-Lactimidomycin]
Translation in vitro
  Effect of modification on translation inhibitory activity of LTM: did not significantly decrease the activity
